Laboratory results reported in ChEMBL document CHEMBL4371095, “Triazole-Based Inhibitors of the Wnt/β-Catenin Signaling Pathway Improve Glucose and Lipid Metabolisms in Diet-Induced Obese Mice” (J Med Chem, 2019).
Activity calls are given as the source filed them. No cut-off for these calls is given here.

Assays:
[1] = Toxicity in normal chow diet fed C57BL/6J mouse assessed as serum ALT level at 40 mg/kg, ip administered every 2 days for 11 weeks (reference value: 20 +/- 5.1 U/L); format: organism-based; conditions: in vivo
HEK293 [2] = experiment: Inhibition of Wnt/beta-catenin signaling (unknown origin) expressed in GSK3beta knock down HEK293 cells harboring TCF/LEF-responsive luciferase assessed as luminescence at 20 nM measured after 24 hrs by luciferase reporter gene assay relative to control; format: cell-based; parameters: scale not given: the % may be the effect or the level left; conditions: Homo sapiens
Outline: (§1)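 HEK293 cells were transfected with siRNA against GSK3β, Axin or CK1α using RNAiMAX for 36 h. Cells were then treated with or without compound at 20 nM for 24 h, and TCF/LEF luciferase reporter activity was read.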

Mus musculus [3] = experiment: Effect on hepatic ACC1 mRNA level in normal chow diet fed C57BL/6J mouse at 40 mg/kg, ip administered every 2 days for 11 weeks by qPCR analysis; format: ADME, organism-based; conditions: in vivo
Outline: (§2)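 Male mice, 8 weeks old, kept on normal chow throughout and dosed i.p. every 2 days in corn oil vehicle for 11 weeks. Body weight gain, liver/body weight ratio, and liver mRNA of the indicated genes were measured at sacrifice; mean ± SEM, n = 5 per group where stated.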

[4] = Toxicity in normal chow diet fed C57BL/6J mouse assessed as serum BUN level at 40 mg/kg, ip administered every 2 days for 11 weeks (reference value: 19 +/- 1.8 mg/dl); format: organism-based; conditions: in vivo
HEK293 [5] = experiment: Inhibition of Wnt/beta-catenin signaling (unknown origin) expressed in Axin1 knock down HEK293 cells harboring TCF/LEF-responsive luciferase assessed as luminescence at 20 nM measured after 24 hrs by luciferase reporter gene assay relative to control; format: cell-based; parameters: scale not given: the % may be the effect or the level left; conditions: Homo sapiens; outline: as §1
Mus musculus [6] = organism: Mus musculus; experiment: Inhibition of Wnt/beta-catenin/Axin signaling in mouse hepatocytes assessed as decrease in FASN mRNA level at 5 uM by qPCR analysis; format: cell-based
Outline: (§3)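 Normal mouse hepatocytes were treated with 5 μM compound, and lipogenic and gluconeogenic gene mRNA was measured by qPCR; mean ± S.D. of triplicates.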

Mus musculus [7] = experiment: Effect on hepatic FGF21 mRNA level in normal chow diet fed C57BL/6J mouse at 40 mg/kg, ip administered every 2 days for 11 weeks by qPCR analysis; format: ADME, organism-based; conditions: in vivo; outline: as §2
Mus musculus [8] = experiment: Decrease in hepatic PEPCK mRNA level in high fat diet fed C57BL/6J mouse at 40 mg/kg, ip administered every 2 days for 11 weeks by qPCR analysis; format: functional, organism-based
Outline: (§4)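 Male mice, 8 weeks old, fed a 45% kcal fat diet for 6 weeks, then dosed i.p. every 2 days in corn oil vehicle for 11 weeks. Liver mRNA of the indicated genes was quantified at sacrifice; mean ± SEM, n = 5 per group.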

Mus musculus [9] = experiment: Decrease in hepatic G6pase mRNA level in high fat diet fed C57BL/6J mouse at 40 mg/kg, ip administered every 2 days for 11 weeks by qPCR analysis; format: functional, organism-based; outline: as §4
[10] = biological target: Glycogen synthase kinase-3 beta (Homo sapiens, UniProt P49841); experiment: Binding affinity to recombinant full length human N-terminal GST-tagged GSK3beta expressed in sf9 cells by SPR analysis
Sequence of Glycogen synthase kinase-3 beta (P49841 whole entry): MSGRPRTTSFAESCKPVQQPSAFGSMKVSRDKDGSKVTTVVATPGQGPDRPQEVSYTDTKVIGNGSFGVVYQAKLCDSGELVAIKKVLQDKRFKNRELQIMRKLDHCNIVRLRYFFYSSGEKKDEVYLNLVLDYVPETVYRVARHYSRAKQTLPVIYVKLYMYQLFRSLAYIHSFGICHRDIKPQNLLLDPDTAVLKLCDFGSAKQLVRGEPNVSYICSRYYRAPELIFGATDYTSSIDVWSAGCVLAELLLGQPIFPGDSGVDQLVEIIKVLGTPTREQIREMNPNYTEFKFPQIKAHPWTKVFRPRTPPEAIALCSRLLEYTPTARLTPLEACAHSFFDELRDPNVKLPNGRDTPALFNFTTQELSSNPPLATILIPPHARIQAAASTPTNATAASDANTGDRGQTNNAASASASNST
Outline: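 Recombinant GST-tagged human GSK3β. Binding was measured by surface plasmon resonance at a biosensor core facility, and K_D was determined.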

Mus musculus [11] = experiment: Decrease in hepatic ACOT4 mRNA level in high fat diet fed C57BL/6J mouse at 40 mg/kg, ip administered every 2 days for 11 weeks by qPCR analysis; format: functional, organism-based; outline: as §4
HEK293 [12] = experiment: Growth inhibition of unstimulated HEK293 cells up to 100 uM after 72 hrs by CellTiter-Fluor assay; format: cell-based; conditions: human, hek293, 72 h
Outline: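 Unstimulated HEK293 cells were plated at 3.5×10^5/well and grown for 24 h, then incubated with compound for 72 h. Viability was read with CellTiter-Fluor.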

Mus musculus [13] = organism: Mus musculus; experiment: Inhibition of Wnt/beta-catenin/Axin signaling in mouse hepatocytes assessed as decrease in PEPCK mRNA level at 5 uM by qPCR analysis; format: cell-based; outline: as §3
[14] = Inhibition of Wnt/beta-catenin signaling (unknown origin) expressed in HEK293 cells harboring GSK3B siRNA after 24 hrs by luciferase reporter gene assay; format: cell-based; conditions: Homo sapiens, HEK293, 24 h
[15] = Toxicity in normal chow diet fed C57BL/6J mouse assessed as serum alkaline phosphatase level at 40 mg/kg, ip administered every 2 days for 11 weeks (reference value: 66.5 +/- 1.8 U/L); format: organism-based; conditions: in vivo
Axin-1 (Homo sapiens) = Axin-1 (Homo sapiens) (UniProt O15169); experiment: Stabilization of Axin1 protein in HEK293 cells assessed as increase in cytoplasmic punctas at 1 uM after 14 hrs by DAPI staining based confocal microscopic method; format: cell-based
Sequence of Axin-1 (Homo sapiens) (O15169 whole entry): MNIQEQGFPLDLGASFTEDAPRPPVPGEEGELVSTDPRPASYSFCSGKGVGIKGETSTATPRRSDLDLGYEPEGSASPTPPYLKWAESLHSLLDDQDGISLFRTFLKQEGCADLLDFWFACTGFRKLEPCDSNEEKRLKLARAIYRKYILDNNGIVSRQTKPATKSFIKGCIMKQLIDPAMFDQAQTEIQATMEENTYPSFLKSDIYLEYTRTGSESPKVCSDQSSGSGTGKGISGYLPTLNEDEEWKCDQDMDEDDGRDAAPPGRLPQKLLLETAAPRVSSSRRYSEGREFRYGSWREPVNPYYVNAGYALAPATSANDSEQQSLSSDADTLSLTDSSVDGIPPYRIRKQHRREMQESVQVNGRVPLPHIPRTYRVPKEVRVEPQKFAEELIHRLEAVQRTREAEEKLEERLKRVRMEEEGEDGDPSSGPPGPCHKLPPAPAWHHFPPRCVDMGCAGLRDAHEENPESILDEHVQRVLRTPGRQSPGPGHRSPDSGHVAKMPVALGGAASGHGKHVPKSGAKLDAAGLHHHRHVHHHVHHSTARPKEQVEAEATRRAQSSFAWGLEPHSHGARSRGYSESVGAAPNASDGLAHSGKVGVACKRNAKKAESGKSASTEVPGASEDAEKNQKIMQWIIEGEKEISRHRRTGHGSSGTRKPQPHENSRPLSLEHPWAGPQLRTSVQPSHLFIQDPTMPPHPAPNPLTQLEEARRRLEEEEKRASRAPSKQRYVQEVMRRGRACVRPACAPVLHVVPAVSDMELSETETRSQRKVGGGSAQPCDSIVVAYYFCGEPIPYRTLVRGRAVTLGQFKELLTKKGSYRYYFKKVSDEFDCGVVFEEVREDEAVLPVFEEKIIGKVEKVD
Outline: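 HEK293 cells on poly-D-lysine slides were treated with 1 μM compound for 14 h. Cells were fixed in 10% formalin for 20 min, permeabilized with methanol, blocked with 5% BSA, stained overnight for Axin1 with secondary antibody for 2 h, counterstained with DAPI, and imaged by confocal microscopy.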

Cc1ccccc1-n1nnc(C(=O)Nc2ccc3ccccc3n2)c1C
Activity [1]: 12.8 U/L
Activity (HEK293 [2]): 69%
Activity (Mus musculus [3]): Non-Toxic
Activity [4]: 21.8 mg/dL
Activity (HEK293 [5]): 41%
inhibition (Mus musculus [6]): Active
Activity (Mus musculus [7]): Non-Toxic
Activity (Mus musculus [8]): Active
Activity (Mus musculus [9]): Active
Kd [10]: 4300 nM
Activity (Mus musculus [11]): Active
growth inhibition (GI) (HEK293 [12]): Non-Toxic
inhibition (Mus musculus [13]): Active
IC50 [14]: 34 nM
Activity [15]: 57.5 U/L
Activity (Axin-1 (Homo sapiens)): Active
